From ChEMBL document CHEMBL2010760, “New insights into the structure-cytotoxicity relationship of spirostan saponins and related glycosides” (Bioorg Med Chem, 2012)
Active and inactive are the calls of the source. The rule behind the calls is not given here.

Key:
HL-60 [1] = experiment: Cytotoxicity against human HL60 cells assessed as cell viability after 72 hrs by MTT assay; type: functional, cell-based; settings: HL-60, 72 h
Summary of the method: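 HL-60 myeloid leukemia cells in RPMI 1640 with 10% heat-inactivated FBS, penicillin/streptomycin, 37 °C, 5% CO2. Exponentially growing cells (1 × 10⁴/well) exposed to 0.3–100 µM glycoside (100 mM DMSO stocks) for 72 h. MTT read at 570 nm. Survival taken as percent of control absorbance. IC50 from concentration–response curves fitted per experiment (DeLean equation). Triplicate determinations.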

HL-60 [2] = experiment: Induction of apoptosis in human HL60 cells assessed as condensed chromatin at 10 uM after 24 hrs by Hoechst 33258 staining method; type: functional, cell-based
Summary of the method: (§1)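 Nuclear chromatin condensation and fragmentation in HL-60 cells scored by fluorescent microscopy after Hoechst 33258 staining. Treated cells compared with control cells.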

HL-60 [3] = experiment: Induction of apoptosis in human HL60 cells assessed as caspase 3/7 activation measuring cleavage of tetrapeptide DEVD-pNA at 1 to 10 uM after 24 hrs; type: functional, cell-based
Summary of the method: (§2)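 HL-60 cells treated with increasing glycoside concentrations and harvested at 24 h. Lysates assayed colorimetrically with DEVD-pNA (caspase-3/7), IETD-pNA (caspase-8) and LEHD-pNA (caspase-9). Activity expressed as fold increase over control, mean ± SE. Two independent experiments, each in duplicate.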

HL-60 [4] = experiment: Induction of apoptosis in human HL60 cells assessed as fragmented chromatin at 10 uM after 24 hrs by Hoechst 33258 staining method; type: functional, cell-based; summary of the method: as §1
HL-60 [5] = experiment: Induction of apoptosis in human HL60 cells assessed as caspase 9 activation measuring cleavage of tetrapeptide LEHD-pNA at 1 to 10 uM after 24 hrs; type: functional, cell-based; summary of the method: as §2
HL-60 [6] = experiment: Induction of apoptosis in human HL60 cells assessed as morphological changes at 10 uM after 24 hrs by phase contrast microscopy; type: functional, cell-based
Summary of the method: (§3)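 HL-60 cells cultured in RPMI 1640/10% FBS at 37 °C, 5% CO2. Treated with 10 µM glycoside for 24 h. Representative fields examined by inverted phase contrast microscopy for morphology and growth.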

HL-60 [7] = experiment: Induction of apoptosis in human HL60 cells assessed as increase in hypodiploid cells at sub-G1 fraction at 10 uM after 24 hrs by propidium iodide based flow cytometry relative to control; type: functional
Summary of the method: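 HL-60 cells incubated with 10 µM glycoside for 24 h, labelled with propidium iodide and analysed by flow cytometry. Hypodiploid (sub-G1) fraction compared with control cells.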

HL-60 [8] = experiment: Growth inhibition in human HL60 cells at 10 uM after 24 hrs by phase contrast microscopy; type: functional, cell-based; summary of the method: as §3
HL-60 [9] = experiment: Induction of apoptosis in human HL60 cells assessed as caspase 8 activation measuring cleavage of tetrapeptide IETD-pNA at 1 to 10 uM after 24 hrs; type: functional, cell-based; summary of the method: as §2

Structure (SMILES) | IC50 (HL-60 [1]) [µM] | also measured
C[C@@H]1CC[C@@]2(OC1)O[C@H]1C[C@H]3[C@@H]4CC(=O)[C@@]5(O)C[C@@H](O[C@@H]6O[C@H](CO)[C@@H](O)[C@H](O)[C@H]6O)CC[C@]5(C)[C@H]4CC[C@]3(C)[C@H]1[C@@H]2C | > 100 | 
C[C@@H]1CC[C@@]2(OC1)O[C@H]1C[C@H]3[C@@H]4CC[C@H]5C[C@@H](O[C@@H]6O[C@H](CO)[C@@H](O[C@@H]7O[C@@H](C)[C@H](O)[C@@H](O)[C@H]7O)[C@H](O)[C@H]6O[C@@H]6O[C@@H](C)[C@H](O)[C@@H](O)[C@H]6O)CC[C@]5(C)[C@H]4CC(=O)[C@]3(C)[C@H]1[C@@H]2C | 4.3 | 
C[C@@H]1CC[C@@]2(OC1)O[C@H]1C[C@H]3[C@@H]4CC[C@H]5C[C@@H](O[C@@H]6O[C@H](COC(=O)C(C)(C)C)[C@@H](O)[C@H](OC(=O)C(C)(C)C)[C@H]6O)CC[C@]5(C)[C@H]4CC(=O)[C@]3(C)[C@H]1[C@@H]2C | 12 | 
C[C@@H]1CC[C@@]2(OC1)O[C@H]1C[C@H]3[C@@H]4CC[C@H]5C[C@@H](O[C@@H]6O[C@@H]7CO[C@@H](c8ccccc8)O[C@H]7[C@H](OC(=O)C(C)(C)C)[C@H]6O)CC[C@]5(C)[C@H]4CC(=O)[C@]3(C)[C@H]1[C@@H]2C | 45 | 
C[C@@H]1CC[C@@]2(OC1)O[C@H]1C[C@H]3[C@@H]4CC(=O)[C@@]5(O)C[C@@H](O[C@@H]6O[C@H](CO)[C@@H](O)[C@H](O)[C@H]6O[C@@H]6O[C@@H](C)[C@H](O)[C@@H](O)[C@H]6O)CC[C@]5(C)[C@H]4CC[C@]3(C)[C@H]1[C@@H]2C | 86.7 | 
C[C@@H]1CC[C@@]2(OC1)O[C@H]1C[C@H]3[C@@H]4CC=C5C[C@@H](O[C@@H]6O[C@H](CO)[C@@H](O[C@@H]7O[C@@H](C)[C@H](O)[C@@H](O)[C@H]7O)[C@H](O)[C@H]6O[C@@H]6O[C@@H](C)[C@H](O)[C@@H](O)[C@H]6O)CC[C@]5(C)[C@H]4CC[C@]3(C)[C@H]1[C@@H]2C [DIOSCIN] | 3.8 | 
C[C@@H]1CC[C@@]2(OC1)O[C@H]1C[C@H]3[C@@H]4CC(=O)[C@@]5(O)C[C@@H](O[C@@H]6O[C@@H]7CO[C@@H](c8ccccc8)O[C@H]7[C@H](OC(=O)C(C)(C)C)[C@H]6O)CC[C@]5(C)[C@H]4CC[C@]3(C)[C@H]1[C@@H]2C | 3.3 | 
C[C@@H]1CC[C@@]2(OC1)O[C@H]1C[C@H]3[C@@H]4CC[C@H]5C[C@@H](O[C@@H]6O[C@H](CO)[C@@H](O)[C@H](O)[C@H]6O[C@@H]6O[C@@H](C)[C@H](O)[C@@H](O)[C@H]6O)CC[C@]5(C)[C@H]4CC(=O)[C@]3(C)[C@H]1[C@@H]2C | > 100 | 
C[C@@H]1CC[C@@]2(OC1)O[C@H]1C[C@H]3[C@@H]4CC(=O)[C@@]5(O)C[C@@H](O[C@@H]6O[C@H](CO[C@@H]7O[C@@H](C)[C@H](O)[C@@H](O)[C@H]7O)[C@@H](O[C@@H]7O[C@@H](C)[C@H](O)[C@@H](O)[C@H]7O)[C@H](O)[C@H]6O)CC[C@]5(C)[C@H]4CC[C@]3(C)[C@H]1[C@@H]2C | > 100 | 
C[C@@H]1CC[C@@]2(OC1)O[C@H]1C[C@H]3[C@@H]4CC[C@H]5C[C@@H](O[C@@H]6O[C@H](CO)[C@@H](O)[C@H](O)[C@H]6O)CC[C@]5(C)[C@H]4CC(=O)[C@]3(C)[C@H]1[C@@H]2C | > 100 | 
C[C@@H]1CC[C@@]2(OC1)O[C@H]1C[C@H]3[C@@H]4CC(=O)[C@@]5(O)C[C@@H](O[C@@H]6O[C@H](CO)[C@@H](O[C@@H]7O[C@@H](C)[C@H](O)[C@@H](O)[C@H]7O)[C@H](O)[C@H]6O[C@@H]6O[C@@H](C)[C@H](O)[C@@H](O)[C@H]6O)CC[C@]5(C)[C@H]4CC[C@]3(C)[C@H]1[C@@H]2C | > 100 | 
C[C@@H]1CC[C@@]2(OC1)O[C@H]1C[C@H]3[C@@H]4CC(=O)[C@@]5(O)C[C@@H](O[C@@H]6O[C@H](COC(=O)C(C)(C)C)[C@@H](O)[C@H](OC(=O)C(C)(C)C)[C@H]6O)CC[C@]5(C)[C@H]4CC[C@]3(C)[C@H]1[C@@H]2C | 2.1 | Activity (HL-60 [2]): Active; Activity (HL-60 [3]): Active; Activity (HL-60 [4]): Active; Activity (HL-60 [5]): Active; Activity (HL-60 [6]): Active; fold change (FC) (HL-60 [7]): 7; growth inhibition (GI) (HL-60 [8]): Active; Activity (HL-60 [9]): Active
C[C@@H]1CC[C@@]2(OC1)O[C@H]1C[C@H]3[C@@H]4CC[C@H]5C[C@@H](O[C@@H]6O[C@H](CO[C@@H]7O[C@@H](C)[C@H](O)[C@@H](O)[C@H]7O)[C@@H](O[C@@H]7O[C@@H](C)[C@H](O)[C@@H](O)[C@H]7O)[C@H](O)[C@H]6O)CC[C@]5(C)[C@H]4CC(=O)[C@]3(C)[C@H]1[C@@H]2C | > 100 | 
